ERAP1 inh = inhibitors of human ERAP1 aminopeptidase | Q9NZ08 | recombinant ERAP1, Leu-AMC fluorescence, 60 min | inhibition, % at 10.7 µM | 340,000 compounds, 0.15% hits | AID 652197;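 active = mean replicate inhibition of at least 30%, or all replicates individually reaching that 30% level; inactive = mean below 30% and not every replicate reaching it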
Target sequence (Q9NZ08 whole entry, looked up): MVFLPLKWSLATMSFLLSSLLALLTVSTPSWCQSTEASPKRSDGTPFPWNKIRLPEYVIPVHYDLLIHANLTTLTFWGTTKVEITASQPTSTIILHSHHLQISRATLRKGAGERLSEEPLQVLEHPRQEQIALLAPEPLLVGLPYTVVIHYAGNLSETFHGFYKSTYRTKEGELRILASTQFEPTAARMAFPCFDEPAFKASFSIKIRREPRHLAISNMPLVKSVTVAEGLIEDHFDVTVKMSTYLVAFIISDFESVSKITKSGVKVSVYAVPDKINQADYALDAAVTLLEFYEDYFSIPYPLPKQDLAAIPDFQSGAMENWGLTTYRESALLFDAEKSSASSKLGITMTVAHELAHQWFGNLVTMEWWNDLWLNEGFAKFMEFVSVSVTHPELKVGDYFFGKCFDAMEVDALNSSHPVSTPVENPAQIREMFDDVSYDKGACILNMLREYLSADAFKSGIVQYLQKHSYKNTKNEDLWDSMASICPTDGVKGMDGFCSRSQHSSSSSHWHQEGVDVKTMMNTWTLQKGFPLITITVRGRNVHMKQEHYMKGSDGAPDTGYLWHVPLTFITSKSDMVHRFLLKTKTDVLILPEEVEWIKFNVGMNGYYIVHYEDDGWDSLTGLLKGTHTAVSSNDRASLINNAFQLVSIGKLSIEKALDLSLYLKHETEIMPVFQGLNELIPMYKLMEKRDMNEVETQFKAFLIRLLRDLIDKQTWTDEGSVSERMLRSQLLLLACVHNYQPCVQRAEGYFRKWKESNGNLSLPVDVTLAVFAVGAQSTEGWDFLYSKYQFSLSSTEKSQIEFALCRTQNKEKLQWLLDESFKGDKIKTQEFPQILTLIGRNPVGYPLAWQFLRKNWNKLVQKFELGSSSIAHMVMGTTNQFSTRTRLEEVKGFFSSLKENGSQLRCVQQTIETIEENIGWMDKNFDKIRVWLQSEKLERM
HIV Env fusion = inhibitors of HIV Env-mediated cell fusion. 360,000 compounds, 1.1% hits. inhibition, % at 12.3 µM. AID 651610. HeLa-JRFL Env/CEM21 cell fusion, luciferase;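 active = mean replicate inhibition score of at least 50 and every replicate individually at or above 50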
Cneo AK release = causes C. neoformans cell lysis. adenylate kinase release luminescence, 4 h; normalised: neutral wells 0, clomiphene wells 100. lysis activity, % at 15 µM. 360,000 compounds, 0.2% hits;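 active = mean lysis activity across replicates of at least 80%, whatever share of replicates individually reach that level; inactive = mean lysis activity below 80%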
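Assay system: C. neoformans cells. Amount: yeast cell density of 5 × 10^6 cells/mL. Technique: AK luminescence. Buffer or medium: YPD. Times: static 4 h at 37 °C with compound, 1 h detection. Dosing: single-point compound dose. Read-out: lysis from increased AK signal.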
FGF22 binding = shifts melting point of recombinant human FGF22 | Q9HCT0 | recombinant FGF22 thermal shift, SYPRO orange fluorescence; percent of sucrose octasulfate shift, DMSO zero | 340,000 compounds, 1.5% hits | activity (Tm shift, normalised), % at 9.99 µM;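 active = mean Tm shift, scaled 0 neutral to 100 positive control, at about 1.3% or above, every replicate too, limit read from the data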
rRNA inh HTS = inhibitors of bacterial rRNA selective over humanized ribosomes | E. coli WT GFP vs humanized-ribosome RFP mutants, fluorescence, 24 h; stronger effect = lower value; DMSO median 0, no signal -100 | GFP signal change (wild-type ribosome), % (no concentration beside the values) | 350,000 compounds, 1.6% hits | AID 720706;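 active = significant combined selectivity score with lowered wild-type GFP, culture density cut under 30%, mutant RFP and density less affected; inactive = any of these conditions unmet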
PGC1a acetyl inh = modulators of PGC1a acetylation; U2OS PGC1a acetylation, AlphaScreen anti-acetyl-lysine; with virally co-expressed GCN5 acetyltransferase; inhibition, % at 15.6 µM; 350,000 compounds, 0.17% hits;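 active = every replicate shows inhibition of at least 40%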
Numbers stand for hits; - = inactive; ? = inconclusive; . = no result shown. Sampled rows, rich in hits. Any-hit rate of the full collection: about 3.5%.

SMILES | ERAP1 inh | HIV Env fusion | Cneo AK release | FGF22 binding | rRNA inh HTS | PGC1a acetyl inh
COc1ccc(S(=O)(=O)Nc2ccc3c(c2)C(=O)N([C@@H](C)CO)C[C@@H](C)[C@H](CN(C)Cc2ccc(C(F)(F)F)cc2)OCCCC[C@H](C)O3)cc1 | - | ? | - | - | - | -
O=C(OCc1ccccn1)c1ccc(COc2ccc3ccccc3c2)o1 | - | - | - | - | -26 | -
CN(C)S(=O)(=O)c1cc(NC(=O)CSc2nn(-c3ccc(Cl)cc3)c(=S)s2)ccc1Cl | . | 132.5 | . | . | . | .
Cc1nc(SCC(=O)Nc2ccccc2)c2oc3ccccc3c2n1 | . | . | - | . | . | -
C[C@H]1CN([C@@H](C)CO)C(=O)c2cc(C#CC3(O)CCCC3)cnc2O[C@@H]1CN(C)Cc1cccnc1 | - | - | 101 | - | - | -
OCCCc1cn(-c2ccccc2)c2ccccc12 | - | - | . | - | -39.3 | .
CCC(=O)N1CCc2cc(S(=O)(=O)NCCC(=O)N3CCN(c4cccc(OC)c4)CC3)ccc21 | - | - | - | - | - | -
CC(=O)Nc1ccc(S(=O)(=O)N(C)Cc2ccccc2)cc1 | - | - | . | - | - | .
COc1ccc(S(=O)(=O)N2c3ccccc3OCC2C)cc1 (stereo unspecified) | - | - | . | . | - | -
CS(=O)(=O)c1sc(C#N)c2c1C(=O)CC(c1ccccc1)C2 (stereo unspecified) | - | - | - | - | -26 | -
Cc1ccc(C(=O)NC(=O)CSc2nncn2C)cc1 | - | - | - | - | - | .
Nc1nonc1-n1nnc(C(=O)N/N=C/c2cccc(Cl)c2)c1-c1cccs1 | - | - | - | - | -17 | -
O=C(O)CC1(CC(=O)Nc2ccc(F)c(Cl)c2)CCCCC1 | - | - | - | - | -23.4 | -
O=C(Nc1cccnc1)c1ccc(Cl)c(S(=O)(=O)N2CCc3ccccc32)c1 | - | - | . | - | -26 | .
Cc1ccc2cc(C#N)c(NCCNC(=O)C3CC3)nc2c1C | . | 113.2 | - | . | . | -
O=C(CN1CCN(c2ccc(O)cc2)CC1)Nc1ccccc1C(=O)NCCc1ccccc1 | - | - | - | - | -25 | -
CN(C)c1ccc(C2(O)C(=O)c3ccccc3C2=O)cc1 | - | - | - | - | - | -
CC(=O)Nc1cccc(-c2csc(NCc3ccccc3)n2)c1 | - | - | . | - | -29.8 | .
CS(=O)(=O)N1CCN(c2ccccc2NC(=O)Cc2ccccc2)CC1 | . | . | - | . | . | -
Cc1cc(C)c(S(=O)(=O)N2CCC(C(N)=O)CC2)cc1C | . | - | - | . | . | -
COc1ccc(-c2cc([N+](=O)[O-])ccc2OCC(=O)N(C)CC(=O)Nc2ccc(C)cc2)cc1 | - | 104 | - | - | - | -
COCCCNC(=O)/C(C#N)=C1\N=C(NC(=O)c2cccs2)c2ccccc21 | 54 | - | . | - | - | -
CCc1cc2c(=O)c(-c3nc4ccccc4n3C)coc2c(CN2CCCCC2)c1O | - | - | - | - | - | -
CCCCNC(=O)C1(C)CCC(=O)N1C1CCN(Cc2ccccc2)CC1 (stereo unspecified) | - | 64 | - | - | - | -
Cc1ccc(S(=O)(=O)N(C)C[C@H]2Oc3c(NS(=O)(=O)c4ccccc4)cccc3C(=O)N([C@H](C)CO)C[C@H]2C)cc1 | - | - | - | - | - | -
SMILES | ERAP1 inh | HIV Env fusion | Cneo AK release | FGF22 binding | rRNA inh HTS | PGC1a acetyl inh
Cc1cc(N)c(C)c([N+](=O)[O-])c1C | . | - | . | . | . | .
O=C(C1CCN(S(=O)(=O)c2ccc(Br)s2)CC1)N1CCCCC1 | - | - | - | - | - | .
COCCN(Cc1ccccc1)C(=O)c1cc(-c2ccc(OC)c(OC)c2)nc2ccccc12 | - | - | - | - | -31 | .
Brc1ccc(N/N=C(/N=Nc2nn[nH]n2)c2ccccc2)cc1 | - | - | . | - | - | 97.0
c1ccc(CSc2ncnc3sccc23)cc1 | - | - | - | - | -27.4 | .
C=CCC(Nc1ccccc1)C12C=CC(O1)C(C(=O)OC)=C2C(=O)OC (stereo unspecified) | - | . | - | . | - | .
O=[N+]([O-])c1ccccc1-c1ccc(C(=S)N2CCCC2)o1 | - | - | - | - | - | .
Nc1nc(Cl)cc(N2CCC(c3cc(-c4ccc(Cl)cc4Cl)n[nH]3)CC2)n1 | . | 101.5 | - | . | . | -
Cc1c(O)ccc2c(CN(C)Cc3ccccc3)cc(=O)oc12 | . | - | - | - | -25.5 | -
C[C@@H]1CN([C@@H](C)CO)C(=O)c2cc(NS(=O)(=O)c3cn(C)cn3)ccc2O[C@@H](C)CCCCO[C@@H]1CN(C)Cc1ccc(C(F)(F)F)cc1 | - | - | 96.2 | - | - | -
CCCCNC(=O)C1(C)CCN1C(=O)c1ccccc1Br (stereo unspecified) | - | - | - | - | - | -
O=C(Cn1nnc(-c2ccc(Cl)cc2)n1)NCc1ccco1 | - | - | . | - | - | -
OCCC1CN(Cc2cnn(-c3ccccc3Cl)c2)CCN1Cc1ccsc1 (stereo unspecified) | - | - | . | 49 | - | -
C[C@H]1CN([C@@H](C)CO)C(=O)c2cccc(NS(C)(=O)=O)c2O[C@@H]1CN(C)Cc1ccc(-c2ccccc2)cc1 | - | - | 111 | - | - | -
O=C(CN1CC(=O)Nc2ccccc21)Nc1ccc(F)c(F)c1 | - | - | . | 43 | - | -
O=C(CN1CCN(c2ccccc2)CC1)c1ccc2cc[nH]c2c1 | - | - | - | - | - | .
O=C(Nc1ccc(S(=O)(=O)Nc2nccs2)cc1)c1cnc(Cl)c(Cl)c1 | - | - | . | - | -29 | .
Cc1cc(C(=O)C(=O)N(C)C)c(C)n1-c1ccc([N+](=O)[O-])cc1 | . | - | - | . | . | -
COc1ccccc1C(=O)Nc1ccc(S(=O)(=O)N2CCCCC2c2cccnc2)cc1 (stereo unspecified) | - | - | . | - | -22 | -
CC(CCc1ccco1)NC(=O)CCc1nnc2ccc(NCc3ccccc3Cl)nn12 (stereo unspecified) | - | 77.0 | - | - | - | -
Cc1cc(N/N=C/c2cccc(Cl)c2)nc(NCc2ccccc2)n1 | . | - | - | . | . | -
COc1ccc(C2CC(c3cccs3)=NN2S(C)(=O)=O)cc1 (stereo unspecified) | - | - | - | - | - | -
Cc1ccc(S(=O)(=O)NNC(=O)CC#N)cc1 | - | - | - | - | - | -
O=C1C=CC(=O)N1c1ccc2c(c1)Cc1cc(F)ccc1-2 | - | - | - | - | . | -
CCC1=NN(C(=O)c2ccc(Br)cc2)C(O)(c2ccccc2)C1 (stereo unspecified) | - | - | . | - | - | .
CCOC1=C2[C@@H](CN(S(=O)(=O)c3ccccc3)[C@H]2c2ccccc2)[C@H]2C(=O)N(c3ccccc3)C(=O)[C@H]2C1 | - | . | - | - | - | -
O=C(NNS(=O)(=O)c1ccc(Br)cc1)c1sccc1-n1cccc1 | - | - | . | 43.6 | - | -
O=C(O)CCn1c2ccccc2c2nc3ccccc3nc21 | - | - | - | - | - | -
O=C(N/N=C/c1ccccc1O)C1CC(=O)N(c2ccc(F)cc2)C1 (stereo unspecified) | - | - | - | - | - | -
